Measured values as given in PubChem BioAssay.
Records with an inconclusive call do not appear.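 How the source made its calls, unless noted: active means viability increase at or above a cutoff of the median across tested compounds plus 3 SD (cut at about 8.5% in these data, passing the limit was not always enough); inconclusive means some gains above the cutoff, reason not given; inactive means the rest.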

Columns and labels:
[1] = OD615 S. cerevisiae growth inhibition, permissive medium, pilot counter-assay, permissive growth control for S. cerevisiae lifespan shortening project (AID 705;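 active means growth inhibition above 25% in both replicates, a cutoff set 3 SD above the mean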); settings: OD615, 24 h, at 10 µM, stronger effect = higher value
How it was run: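 assay system = Saccharomyces cerevisiae strain carrying genetically modified DeaD replicative-lifespan system | technique = absorbance (optical density) at 615 nm | buffer or medium = permissive raffinose/galactose medium | timing = cells pre-grown 4 h, then 24 h compound exposure, 30 °C humidified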

[2] = Restrictive medium S. cerevisiae growth inhibition, OD615, pilot screen of yeast lifespan reduction project, restrictive growth control (AID 706;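 active means growth inhibition above a set limit, 3 SD over mean compound inhibition, in both replicates, cut at about 43% in these data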;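 further: modified DeaD lifespan yeast strain shifted to restrictive glucose medium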); settings: OD615, 48 h, at 10 µM, stronger effect = higher value
How it was run: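 System: modified S. cerevisiae. Buffer or medium: CSMM-D glucose medium. Incubation: 4 h pre-growth plus 48 h compound exposure, 30 °C. Detection: absorbance (optical density) measured at 615 nm.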

[3] = viability gain of MRP-1-high H69AR cells under doxorubicin, pilot screen, MRP-1 activator project, CellTiter-Glo, duplicate (AID 807); settings: H69AR viability with doxorubicin, CellTiter-Glo luminescence; at 10 µM; stronger effect = higher value;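 further: compound pretreatment 18-22 h then 72 h combined with doxorubicin; 0% = doxorubicin alone and 100% = vehicle without doxorubicin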
[4] = growth suppression of beta-catenin knockout HCT116, pilot screen, human colon tumor cells (AID 823;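 active means cell viability at or below a set limit in both duplicate runs, the limit being the all-compound median minus 4 SD, cut at about 23% in these data, passing the limit was not always enough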;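 further: 0% = wells killed by 20 µM Hyamine and 100% = untreated DMSO cell wells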); settings: CellTiter-Glo, 60 h, at 10 µM, stronger effect = lower value
[5] = growth suppression of PTEN-deleted HCT116, pilot screen, cell-based, HCT116 clonal line, CellTiter-Glo (AID 824;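 active means viability at or below 27.92% in each of two runs, the all-compound median minus 4 SD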;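 further: 0% = 20 µM Hyamine control and 100% = vehicle cell control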); settings: 60 h, at 10 µM, stronger effect = lower value
[6] = inhibitors of the yeast RAM network, pilot screen, dse1pr::URA3 reporter, 5-FOA selection (AID 869;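 active means inhibition over a set limit, the all-compound mean plus 3 SD, in both replicate runs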;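 further: 0% = DMSO wells with no growth and 100% = 10 µM 1-NA-PP1 with full growth; RAM network block rescues cells from 5-FOA so hits raise OD615 growth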); settings: S. cerevisiae dse1pr::URA3 5-FOA growth, OD615, 2 d; at 10 µM; stronger effect = higher value; strain carries analog-sensitive mutant Cbk1 kinase
[7] = RAM signaling pathway blockade in yeast – S. cerevisiae, Pdr1DBD-CYC8 efflux-inhibited sensitized strain, primary screen (AID 1298;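 active means RAM network inhibition above 8.4% in each of two replicates, 3 SD over the compound average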;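 further: 0% = DMSO untreated cells without growth and 100% = 10 µM 1-NA-PP1 full growth; higher means more yeast growth rescued from 5-FOA killing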); settings: S. cerevisiae cbk1-as DSE1-URA3 strain, 5-FOA growth OD615, 2 d; at 50 µM; stronger effect = higher value

O=C(O)CCC(=O)Nc1ccc(-c2nnc(-c3ccco3)o2)cc1
inactive: growth inhibition [1] -12.8% | growth inhibition [2] -4.63% | viability increase [3] -0.63% | viability [4] 102% | viability [5] 99.8% | inhibition [6] 1.61% | RAM network inhibition [7] 2.14%

Cc1cc(NC(=O)CSc2c3c(nc4ccccc24)CCC3)no1
inactive: growth inhibition [1] -4.17% | growth inhibition [2] 5.52% | viability increase [3] -6.01% | viability [4] 78.1% | viability [5] 74.6% | inhibition [6] 2.21% | RAM network inhibition [7] 2.01%

CCC(C)NC(=O)CS(=O)Cc1nc(-c2cccc(C)c2)oc1C (stereo not drawn)
inactive: growth inhibition [1] -12.9% | growth inhibition [2] -5.66% | viability increase [3] -1.72% | viability [4] 99.4% | viability [5] 88.2% | inhibition [6] 1.52% | RAM network inhibition [7] 4.65%

Nc1nc(NC(=O)c2ccco2)nn1-c1ccccc1
inactive: growth inhibition [1] -11.7% | growth inhibition [2] 1.96% | viability increase [3] -2.61% | viability [4] 93.8% | viability [5] 98.6% | inhibition [6] -0.025% | RAM network inhibition [7] 5.17%

CCOC(=O)Cn1c(=O)oc2cc(S(=O)(=O)Nc3ccc(N(CC)CC)cc3C)ccc21
inactive: growth inhibition [1] -11.3% | growth inhibition [2] -8.05% | viability increase [3] 0.16% | viability [4] 85.6% | viability [5] 86.6% | inhibition [6] 1.81% | RAM network inhibition [7] 9.51%

CCOc1ccccc1Oc1c(C)oc2cc(OC(=O)N3CCOCC3)ccc2c1=O
inactive: growth inhibition [1] -12.9% | growth inhibition [2] -3.33% | viability increase [3] -0.28% | viability [4] 103% | viability [5] 103% | inhibition [6] 2.8% | RAM network inhibition [7] 4.64%

O=C1C(C=NCCCN2CCOCC2)=C(O)c2ccccc21
inactive: growth inhibition [1] -1.9% | growth inhibition [2] 10.5% | viability increase [3] -4.78% | viability [4] 98.6% | viability [5] 90.2% | inhibition [6] 0.71% | RAM network inhibition [7] 5.89%

COc1cc(C2C(C(=O)c3ccco3)=C(O)C(=O)N2Cc2cccnc2)cc(OC)c1OC (stereo not drawn)
inactive: growth inhibition [1] 2.67% | growth inhibition [2] -4.03% | viability increase [3] -3.86% | viability [4] 102% | viability [5] 96.8% | inhibition [6] 1.64% | RAM network inhibition [7] 4.97%

O=C(NC(C(=O)c1ccccc1)N1CCOCC1)c1ccccc1 (stereo not drawn)
inactive: growth inhibition [1] -2.93% | growth inhibition [2] 13.8% | viability increase [3] -2.37% | viability [4] 99.3% | viability [5] 101% | inhibition [6] 1.61% | RAM network inhibition [7] 1.98%

CCOc1ccc(NC(=O)C2C3C=CC4(CN(C(C(=O)OC)C(C)C)C(=O)C24)O3)cc1 (stereo not drawn)
inactive: growth inhibition [1] -9.79% | growth inhibition [2] 5.85% | viability increase [3] -1.43% | viability [4] 108% | viability [5] 102% | inhibition [6] 1.31% | RAM network inhibition [7] 6.37%

COC(=O)c1c(NC(=O)c2nc3ccccc3s2)sc2c1CCN(C(C)=O)C2
inactive: growth inhibition [1] 7.87% | growth inhibition [2] 1.73% | viability increase [3] -6.02% | viability [4] 71.7% | viability [5] 68% | inhibition [6] 4% | RAM network inhibition [7] 5.96%

COc1cccc(CNC(=O)c2cc3ccccn3n2)c1
inactive: growth inhibition [1] -1.27% | growth inhibition [2] -6.35% | viability increase [3] -2.27% | viability [4] 106% | viability [5] 96.8% | inhibition [6] 1.33% | RAM network inhibition [7] -0.11%

O=c1nc2n(c3sc4c(c13)CCC4)Cc1ccccc1-2
inactive: growth inhibition [1] -15.5% | growth inhibition [2] -9.3% | viability increase [3] -2.14% | viability [4] 94.2% | viability [5] 100% | inhibition [6] 1.48% | RAM network inhibition [7] 1.43%

CC(=N)C1=C(O)CC(C)(C)CC1=O
inactive: growth inhibition [1] -7.31% | growth inhibition [2] -1.06% | viability increase [3] 0.77% | viability [4] 94.9% | viability [5] 105% | inhibition [6] 1.49% | RAM network inhibition [7] 2.39%

COC(=O)c1ccc(/C=N/n2cnnc2)cc1
inactive: growth inhibition [1] -10.3% | growth inhibition [2] -20% | viability increase [3] -1.44% | viability [4] 101% | viability [5] 89.3% | inhibition [6] 0.79% | RAM network inhibition [7] 4.48%

Cc1csc(C(C#N)C(=O)c2cc3ccccc3o2)n1 (stereo not drawn)
inactive: growth inhibition [1] -21.6% | growth inhibition [2] -8.8% | viability increase [3] -0.75% | viability [4] 93.7% | viability [5] 85.3% | inhibition [6] 2.67% | RAM network inhibition [7] 0.32%

Cn1c(=O)[nH]c(=O)c2c1nc(N1CCCCC1)n2CCSc1nc2ccccc2o1
inactive: growth inhibition [1] -4.52% | growth inhibition [2] -1.63% | viability increase [3] -3.7% | viability [4] 90.7% | viability [5] 92.4% | inhibition [6] 1.11% | RAM network inhibition [7] 1.87%

Cn1c(=O)oc2cc(S(=O)(=O)N3CCCC(C(=O)NCc4cccs4)C3)ccc21 (stereo not drawn)
inactive: growth inhibition [1] 2.14% | growth inhibition [2] 2.64% | viability increase [3] -1.73% | viability [4] 100% | viability [5] 93.4% | inhibition [6] 2.51% | RAM network inhibition [7] 6.45%

O=c1cc(N2CCN(c3ccccc3)CC2)[nH]c(=O)n1Cc1ccc(F)cc1
inactive: growth inhibition [1] 6.47% | growth inhibition [2] -4.22% | viability increase [3] 0.72% | viability [4] 89.6% | viability [5] 80.9% | inhibition [6] 2.68% | RAM network inhibition [7] 3.61%

CCOC(=O)N1CCC(N2CC34C=CC(O3)C(C(=O)Nc3ccc(F)cc3)C4C2=O)CC1 (stereo not drawn)
inactive: growth inhibition [1] -4.45% | growth inhibition [2] -3.7% | viability increase [3] 1.43% | viability [4] 105% | viability [5] 101% | inhibition [6] 0.885% | RAM network inhibition [7] 6.68%

CCOc1ccccc1N1C(=O)c2cccnc2C1=O
inactive: growth inhibition [1] -9.2% | growth inhibition [2] 7.41% | viability increase [3] -1.2% | viability [4] 102% | viability [5] 98.7% | inhibition [6] 1.04% | RAM network inhibition [7] 10.2%

CCOC(=O)N1CCN(C(=O)COc2ccc(Br)cc2)CC1
inactive: growth inhibition [1] -16.4% | growth inhibition [2] 11.8% | viability increase [3] 1.9% | viability [4] 100% | viability [5] 90.6% | inhibition [6] 1.12% | RAM network inhibition [7] 6.68%

CC1CCCN(C(=O)C(Cc2ccccc2)n2cccc2)C1 (stereo not drawn)
inactive: growth inhibition [1] -11.8% | growth inhibition [2] -13% | viability increase [3] -3.01% | viability [4] 87.3% | viability [5] 88.4% | inhibition [6] 2% | RAM network inhibition [7] 0.97%

Cn1cc(S(=O)(=O)N2CCN(Cc3ccccc3)CC2)c(=O)n(C)c1=O
inactive: growth inhibition [1] -11.9% | growth inhibition [2] -10.5% | viability increase [3] -0.5% | viability [4] 95.2% | viability [5] 95.5% | inhibition [6] 0.755% | RAM network inhibition [7] -0.22%
